# Source: PubChem
# LMPTP inh: blocks human LMPTP phosphatase | recombinant LMPTP-A, OMFP fluorogenic substrate, fluorescence intensity | inhibition, % at 20 µM | 360,000 compounds, 0.22% hits;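 active = compounds that cut the enzyme signal by at least half of the control window in the single-dose screen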
# Target sequence (P24666 whole entry, looked up): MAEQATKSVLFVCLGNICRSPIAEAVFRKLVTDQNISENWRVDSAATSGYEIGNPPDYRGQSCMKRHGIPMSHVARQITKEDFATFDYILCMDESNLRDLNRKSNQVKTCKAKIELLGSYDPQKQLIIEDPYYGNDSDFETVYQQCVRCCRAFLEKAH
#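 Buffer or medium: Bis-Tris pH 6.0, DTT, detergent; Assay system: LMPTP-A enzyme; Quantity: 0.625 nM enzyme; Detection: endpoint fluorescence intensity; Times: 50 min dark incubation at room temperature; Controls: substrate-only low control, DMSO enzyme-plus-substrate high control; Doses: single 20 µM dose; Read-out: percent inhibition versus substrate-only and uninhibited controls; Reagent: 400 µM OMFP.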
# STEP inh: STEP (human) phosphatase inhibition. AID 588621. 360,000 compounds, 0.25% hits. inhibition, % at 20 µM. recombinant STEP, OMFP fluorogenic substrate, fluorescence;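 active = inhibition at 20 µM, scaled per plate between control wells, above about 37%, limit read from the data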
#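 Test system: STEP tyrosine phosphatase / Reagent: OMFP at 25 µM / Doses: 20 µM, 1% DMSO / Read-out: percent inhibition scaled to no-enzyme and uninhibited-enzyme controls, plate-pattern corrected / Detection: FITC-channel fluorescence of OMFP product / Medium: Bis-Tris buffer pH 6.0, 2.5 mM DTT, 0.005% Tween 20 / Schedule: 20 min at room temperature, dark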
# SUMO1-SIM PPI: modulators of human SUMO1-mediated protein-protein interactions; P63165; SUMO1 binding to a labelled peptide, TR-FRET, 1 h; inhibition, % at 20 µM; 360,000 compounds, 0.33% hits; AID 602429; in the data active = inhibition above about 37%
# Target sequence (P63165 whole entry, looked up): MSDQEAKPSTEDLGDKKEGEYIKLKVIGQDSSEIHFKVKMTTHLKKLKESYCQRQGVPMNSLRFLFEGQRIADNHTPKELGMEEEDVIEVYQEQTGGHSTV
# Pemphigus Ab inh: human desmoglein-3 autoantibody binding inhibition; P32926; DSG3-coupled beads, scFv-anti-DSG3-GFP binding, flow cytometry; hits give low values; binding (percent of control), % at 10 µM; 310,000 compounds, 0.48% hits; AID 588358;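 active = binding more than 3 SD below its plate's average and above zero; inconclusive = below that plate limit but binding exactly zero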;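 note: hits lower antibody fragment binding to DSG3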
# Scp-1 inhibitor: blocks human Scp-1 phosphatase activity | AID 493091 | 340,000 compounds, 0.88% hits | Q9GZU7 | Recombinant Scp1, phosphopeptide, malachite green phosphate absorbance | inhibition, % at 20 µM;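 active = inhibition above about 50% at 20 µM, limit read from the data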
# Target sequence (Q9GZU7 76-261 limits assumed): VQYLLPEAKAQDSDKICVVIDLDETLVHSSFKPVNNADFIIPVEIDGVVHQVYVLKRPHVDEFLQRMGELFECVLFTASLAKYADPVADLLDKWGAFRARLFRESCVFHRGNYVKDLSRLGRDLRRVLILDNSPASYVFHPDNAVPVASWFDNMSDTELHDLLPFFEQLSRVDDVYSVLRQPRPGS
#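 Test system – truncated SCP-1 phosphatase (76-261aa) · Reagent – Phosphorylated 17-residue peptide substrate · Incubation – 45 min room-temperature reaction, 5 min colour, 30 min stabiliser · Detection – colorimetric phosphate reagent with accelerator and stabiliser, absorbance at 630 nm · Measure – % inhibition at 20 µM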
# Scp1 confirm: confirmation of human Scp-1 phosphatase inhibitors. 2,500 compounds, 61% hits. shares compounds with Scp-1 inhibitor. recombinant SCP-1 catalytic domain, phosphate release, malachite green absorbance. inhibition, % at 20 µM. AID 540281
# Scp-1 MG ctr: interferes with malachite green readout, flagging false Scp-1 hits; AID 540313; Colorimetric interference counterscreen, malachite green absorbance 630 nm; apparent inhibition (interference), % at 20 µM; 2,500 tested, under 10 active; shares compounds with Scp-1 inhibitor;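 note: compounds added after enzyme reaction finished so only phosphate colour detection is probed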
# Scp1 DSF: Scp-1 (human) binding by thermal shift | shares compounds with Scp-1 inhibitor | Recombinant SCP1, Sypro Orange thermal shift Tm | thermal shift relative to vanadate control, % at 40 µM | 1,500 compounds, 25% hits;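 active = substances whose mean melting-temperature shift, as a percentage of the reference inhibitor's shift, reaches about 5.3%, limit read from the data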
# Hits are given with their value; 0 = inactive; ? = inconclusive; - = no result shown; ! = not active in a repeat. Most compounds without a hit are left out; they make up all but 1.7% or so of the library.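 Rule for the calls, unless noted: active = inhibition of at least 30% at 20 µM; inactive = the rest.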
SMILES,LMPTP inh,STEP inh,SUMO1-SIM PPI,Pemphigus Ab inh,Scp-1 inhibitor,Scp1 confirm,Scp-1 MG ctr,Scp1 DSF
S=C(c1ccc(Cl)cc1)N1CCN(Cc2ccccc2)CC1,0,0,0,0,0,-,-,-
N#C/C(=C\c1ccncc1)c1nc2ccccc2[nH]1,0,0,0,-,0,-,-,-
C=CCn1c(SCC(=O)N2CCc3ccccc3C2)nc2ccccc2c1=O,0,0,0,0,0,-,-,-
Cn1nc(-c2ccc(C(=O)Nc3ccc(F)cc3)cc2)c2ccccc2c1=O,0,0,0,-,60,42,0,0
Cc1cccc(C(=O)NC2CCN(C(=O)NCc3ccccc3)CC2)c1,0,0,0,0,75,60,0,0
C[N+]1(C2CCC3CCC2C3O)CCCC1 (stereo not given),0,0,0,0,0,-,-,-
COc1ccccc1OCCOc1ccc(/C=C2/C(=N)N3OC(C)=CC3=NC2=O)cc1OC,0,0,0,0,97,68,0,0
O=C1CNC(=O)/C1=C\N1CCCCC1,0,0,0,0,0,-,-,-
N#C/C(=C/c1ccc(OC(=O)c2ccc(Br)s2)cc1)c1nc2ccccc2[nH]1,0,0,0,0,96,80,0,0
Cn1c(=O)c2c(ncn2CC(=O)N2CCN(S(=O)(=O)c3ccc(Cl)cc3)CC2)n(C)c1=O,0,0,0,0,64,0,0,-
O=C(Nc1ccc2oc(-c3ccncc3)nc2c1)c1ccc2c(c1)OCCO2,0,0,0,0,100.0,0,0,-
COc1ccc(-n2c(O)cnc2Nc2nc(C)cc(C)n2)cc1OC,0,0,0,0,0,-,-,-
O=C(N/N=C/c1sc(=O)n(Cc2ccc(Br)cc2)c1Cl)c1ccco1,69,96,45,0,103,84,0,5.3
Cc1nn(-c2ccc(F)cc2)c(Cl)c1/C=N/NC(=O)c1cccc(S(=O)(=O)N2CCCC2)c1,0,0,0,0,50,35,0,0
O=C(COc1ccc2ccccc2c1)NNC(=O)c1ccc([N+](=O)[O-])cc1,0,0,0,0,54,74,0,7.2
O=C(Nc1ccc2oc(-c3cccnc3)nc2c1)c1ccc2c(c1)OCCO2,53.7,0,0,0,51.8,44.6,0,0
Cc1ccc(CNC(=O)[C@H](C)NC(=O)C2CCN(C(=O)[C@@H]3CCCN3C(=O)OC(C)(C)C)CC2)cc1,0,0,0,0,0,-,-,-
O=C(O)c1ccc(COc2ccc3ccccc3c2/C=C2/NC(=O)N(c3ccccc3)C2=O)cc1,0,0,0,0,0,-,-,-
C/C(=N\O)C(C)(C)Nc1ccc(Br)cc1,0,0,0,-,0,-,-,-
Cc1c(CCC(=O)O)c(=O)oc2cc(OCc3ccccc3Br)ccc12,0,0,0,0,83,76,0,0
CC(=O)N1CCOc2ccc(S(=O)(=O)NCC3CCC(C(=O)Nc4ncccc4C)CC3)cc21 (stereo not given),0,0,0,0,0,-,-,-
O=C(Nc1ccc(F)cc1)c1cccc(N2C(=O)c3ccccc3C2=O)c1,0,0,0,0,82,55,0,0
Cc1ccc(S(=O)(=O)N(C)C)cc1NC(=O)Nc1ccccc1,0,0,0,0,0,-,-,-
O=C(O)c1ccc(COc2ccccc2/C=C2\NC(=O)N(Cc3ccc(F)cc3)C2=O)cc1,0,0,0,0,63,66,0,0
O=C(COc1ccc([N+](=O)[O-])cc1)Nc1ccc(C(=O)Nc2ccccc2C(=O)O)cc1,0,0,0,0,65,77,0,7.5
SMILES,LMPTP inh,STEP inh,SUMO1-SIM PPI,Pemphigus Ab inh,Scp-1 inhibitor,Scp1 confirm,Scp-1 MG ctr,Scp1 DSF
O=C1C2C(C(=O)N1/N=C/c1ccc([N+](=O)[O-])o1)C1C=CC2C12CC2 (stereo not given),0,0,0,0,0,-,-,-
CC(C)(C)c1cc(C(=S)N2CCN(CCO)CC2)cc(C(C)(C)C)c1O,0,0,0,0,0,-,-,-
O=C(OCc1cc(=O)n2c(n1)sc1ccccc12)c1ccc(O)cc1,0,0,0,0,64,53,0,0
CCOC(=O)N1CCC(NC(=O)c2cccc3c2C(=O)N(c2ccc(OC)cc2)C3)CC1,0,0,0,0,52,49,0,0
CC(=O)c1c(C)n(C)c2ccc(OC(=O)c3ccc([N+](=O)[O-])cc3)cc12,0,0,0,0,59,0,0,-
Cc1nn(-c2ccc(F)cc2)c(Cl)c1/C=N/NC(=O)c1ccc(O)cc1,0,0,0,0,0,-,-,-
CN(Cc1cnccn1)C(=O)C1CCC(=O)N(CCc2ccc(Cl)cc2)C1 (stereo not given),0,0,0,-,0,-,-,-
Cc1ccc(NC(=O)CN2CC(C)SC2=NC2CCCCC2)cc1 (stereo not given),0,0,0,?,79!,0,0,-
CN1CCC(=NNC(=O)CN(c2cccc(Br)c2)S(C)(=O)=O)CC1,0,0,0,0,0,-,-,-
CN(C)S(=O)(=O)c1cccc(NC(=O)COC(=O)/C=C/c2ccc(Br)o2)c1,0,0,0,0,0,-,-,-
O=S1(=O)N[C@H](Cc2ccccc2)COc2cccc(N3CCC[C@@H]3CO)c21,0,-,0,-,-,-,-,-
C[C@H](CO)N1C[C@H](C)[C@@H](CN(C)C(=O)Nc2ccc(C(F)(F)F)cc2)Oc2c(NC(=O)c3ccncc3)cccc2C1=O,0,0,0,0,88,0,0,-
Cc1[nH]c2ccccc2c1/C=N/NC(=O)CNC(=O)c1ccc2c(c1)OCCO2,0,0,0,0,66,0,0,-
O=C(/C=C/c1ccccc1)NCCc1ccccc1,0,0,0,0,0,-,-,-
CCCn1nnnc1NCc1ccc(C(C)C)cc1,0,0,0,0,0,-,-,-
COc1ccccc1CNC(=O)CCNS(=O)(=O)c1cccc2nonc12,0,0,0,-,0,-,-,-
Cc1noc(C)c1NC(=O)N(C)C[C@H]1Oc2c(cccc2N(C)C)C(=O)N([C@H](C)CO)C[C@@H]1C,0,0,0,0,74,0,0,-
Cc1ccc(-n2nnnc2SCC(=O)NNC(=O)c2ccc([N+](=O)[O-])cc2)cc1,0,0,0,0,50,41,0,0
Cc1noc(C)c1COc1ccc(C(=O)OCC(=O)N2c3ccccc3NC(=O)C2(C)C)cc1,0,0,0,0,69.0,45.9,0,0
Cc1ccc(NC(=O)C2CCN(S(=O)(=O)c3c(C)nn(C)c3C)CC2)c(Cl)c1,0,0,0,0,0,-,-,-
COc1cccc2cc(C(=O)Nc3ccc(F)cc3)c(=Nc3ccc(C(=O)O)cc3)oc12,0,0,0,-,102.1,0,0,-
COc1ccc(-c2cc3c(=O)n(CC(=O)Nc4ccc(Cl)cc4)ncn3n2)cc1,0,0,0,0,0,-,-,-
O=C(Nc1nnc(-c2ccc(F)cc2)o1)C1CCCN1S(=O)(=O)c1cccs1 (stereo not given),0,0,0,0,0,-,-,-
